The target of test [1] is T1, Proteasome Macropain subunit MB1 (Homo sapiens) (UniProt P28074).
T1 sequence (whole entry): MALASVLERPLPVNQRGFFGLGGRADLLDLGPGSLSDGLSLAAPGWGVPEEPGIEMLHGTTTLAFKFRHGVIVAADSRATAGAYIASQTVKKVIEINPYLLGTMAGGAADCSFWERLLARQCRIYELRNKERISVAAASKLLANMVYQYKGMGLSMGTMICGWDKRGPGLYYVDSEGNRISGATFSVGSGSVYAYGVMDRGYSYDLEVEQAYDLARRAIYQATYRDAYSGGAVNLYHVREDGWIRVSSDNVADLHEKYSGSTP
Briefly: Negative allosteric modulation of SDS-activated human erythrocytes 20S proteasome chymotrypsin like activity using Suc-LLVY-AMC as substrate measured every 2 mins up to 60 mins by fluorescence assay. In outline: (§1)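 1.4 nM CP (0.001 mg/mL) in 50 mM Tris-HCl pH 8.0, activated with 0.005% SDS where stated, otherwise latent. Suc-LLVY-AMC at 100 μM final. AMC fluorescence read every 2 min up to 60 min at 37 °C. Activity relative to DMSO-treated enzyme, from at least three independent replicates. Peptide stocks 10 mM in DMSO.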

For test [2], the target named is T1, Proteasome Macropain subunit MB1 (Homo sapiens). Description: Positive allosteric modulation of latent human erythrocytes 20S proteasome chymotrypsin like activity up to 10 uM using LFP as substrate measured every 2 mins up to 60 mins by fluorescence assay.
Test [3] has the same target. Briefly: Negative allosteric modulation of SDS-activated human erythrocytes 20S proteasome chymotrypsin like activity up to 10 uM using LFP as substrate measured every 2 mins up to 60 mins by fluorescence assay.
The target is the same in test [4]. Briefly: Positive allosteric modulation of latent human erythrocytes 20S proteasome chymotrypsin like activity up to 10 uM using Suc-LLVY-AMC as substrate measured every 2 mins up to 60 mins by fluorescence assay. The method in brief:
as §1

For test [5], the target named is T2, 20S proteasome (Homo sapiens) (UniProt P49721+P20618+P28074+P28062+P28065+P28072+P25786+P25787+P25788+P25789+P28066+P60900+O14818+Q8TAA3+P40306+A5LHX3+P49720+P28070+Q99436). Briefly: Negative allosteric modulation of SDS-activated human erythrocytes 20S proteasome assessed as reduction in human alpha-synuclein degradation at 1 uM after 1 hr by SDS-PAGE analysis. The method in brief: (§2)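 Human α-synuclein or yeast enolase digested by human 20S activated with 0.01% SDS (20S:substrate 1:100 pmol α-syn, 1:10 pmol enolase) in 20 mM HEPES pH 7.4 at 37 °C for 1 h (α-syn) or 4 h (enolase). DMSO at or below 0.05%. SDS–PAGE (12% or 10%) with Coomassie staining; remaining substrate densitometry as percent of control; at least three experiments, mean ± SEM.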

Test [6] has as its target T2, 20S proteasome (Homo sapiens). Description: Negative allosteric modulation of SDS-activated human erythrocytes 20S proteasome assessed as reduction in human alpha-synuclein degradation at 10 uM after 1 hr by SDS-PAGE analysis. In outline:
as §2

The target is the same in test [7]. Description: Effect on alpha-face conformations of latent human erythrocytes 20S proteasome assessed as open state conformation at 1 uM by atomic force microscopic method (reference value: 7%).
Test [8] has the same target. Briefly: Effect on alpha-face conformations of latent human erythrocytes 20S proteasome assessed as open state conformation at 10 uM by atomic force microscopic method (reference value: 7%).
For test [9] the target is unchanged. Briefly: Effect on alpha-face conformations of latent human erythrocytes 20S proteasome assessed as intermediate state conformation at 10 uM by atomic force microscopic method (reference value: 22%).
The target is the same in test [10]. Description: Effect on alpha-face conformations of latent human erythrocytes 20S proteasome assessed as closed state conformation at 1 uM by atomic force microscopic method (reference value: 70%).
Test [11] shares this target. Description: Effect on alpha-face conformations of latent human erythrocytes 20S proteasome assessed as closed state conformation at 10 uM by atomic force microscopic method (reference value: 70%).
Test [12] has the same target. Briefly: Negative allosteric modulation of SDS-activated human erythrocytes 20S proteasome assessed as reduction in yeast enolase degradation at 1 uM after 4 hr by SDS-PAGE analysis.
The target is the same in test [13]. Briefly: Negative allosteric modulation of SDS-activated human erythrocytes 20S proteasome assessed as reduction in yeast enolase degradation at 10 uM after 4 hr by SDS-PAGE analysis.
The target of test [14] is T1, Proteasome Macropain subunit MB1 (Homo sapiens). Briefly: Positive allosteric modulation of latent human erythrocytes 20S proteasome chymotrypsin like activity up to 10 uM using LFP as substrate measured every 2 mins up to 60 mins by fluorescence assay.
The target of test [15] is Proteasome Macropain subunit (Homo sapiens) (UniProt P49721). Briefly: Negative allosteric modulation of SDS-activated human erythrocytes 20S proteasome trypsin like activity at 10 uM using Boc-LRR-AMC as substrate measured every 2 mins up to 60 mins by fluorescence assay.
The target of test [16] is T3, Proteasome component C5 (Homo sapiens) (UniProt P20618).
T3 sequence (whole entry): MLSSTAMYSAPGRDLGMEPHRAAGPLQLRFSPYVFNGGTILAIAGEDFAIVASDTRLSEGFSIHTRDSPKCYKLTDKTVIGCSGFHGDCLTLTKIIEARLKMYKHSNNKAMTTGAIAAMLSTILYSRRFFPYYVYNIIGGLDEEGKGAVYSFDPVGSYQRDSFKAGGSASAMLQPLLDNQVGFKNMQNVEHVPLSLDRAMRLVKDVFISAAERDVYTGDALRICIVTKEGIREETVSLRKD
Briefly: Negative allosteric modulation of SDS-activated human erythrocytes 20S proteasome caspase like activity at lower concentration using Z-LLE-AMC as substrate measured every 2 mins up to 60 mins by fluorescence assay.

SMILES strings stand for the structures. Calls of active or inactive are those of the source. No cut-off for these calls is given here. Residues, ends and D or L forms follow the SMILES beside them. Some results are limits rather than exact numbers.

Sequence of Proteasome Macropain subunit (Homo sapiens) (P49721 whole entry): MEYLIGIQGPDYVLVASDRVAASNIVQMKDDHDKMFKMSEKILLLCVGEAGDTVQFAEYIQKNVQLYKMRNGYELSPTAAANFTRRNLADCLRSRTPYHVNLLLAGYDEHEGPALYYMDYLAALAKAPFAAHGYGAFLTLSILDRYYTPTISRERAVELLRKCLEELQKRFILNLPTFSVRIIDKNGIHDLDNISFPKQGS

For the molecule `CC(C)C[C@H](NC(=O)[C@H](Cc1ccc(O)cc1)NC(=O)[C@@H]1CCCN1C(=O)[C@@H]1CCCN1C(=O)[C@H](CCCNC(=N)N)NC(=O)[C@@H]1CCCN1C(=O)[C@H](CCCNC(=N)N)NC(=O)[C@H](CCCNC(=N)N)NC(=O)[C@@H](N)CCCNC(=N)N)C(=O)N1CCC[C@H]1C(=O)N[C@@H](CCCNC(=N)N)C(=O)N[C@@H](Cc1c[nH]c2ccccc12)C(=O)NCC(=O)O` (H-RRRPRPPYLPRWG-OH), the Activity result was “Dose-dependent effect” in test [1]; below 3% in test [7]; 18% in test [8]; 25% in [9]; 73% in test [10]; 57% in [11]. For the same molecule, the result in test [2], in [4] and in test [14] was inactive. Besides, the outcome in test [3], in [5], in test [6], in [12], in test [13] and in test [15] was Active. Further, in [16], the outcome was Active.

The record behind these values is ChEMBL document CHEMBL4371016, “Proline- and Arginine-Rich Peptides as Flexible Allosteric Modulators of Human Proteasome Activity” (J Med Chem, 2019).
